# rCAG RNA binder = molecules binding r(CAG) RNA repeats; r(CAG) RNA repeat, TO-PRO-1 dye displacement fluorescence; inhibition, % at 3 µM; actives 1.3% (n = 370,000);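 active means inhibition above the plate cutoff, the mean of all test compounds on that plate plus 3 SD, cut at about 35% in these data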;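 further: higher means more dye released from RNA so lower well fluorescence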
# PRMT1 FP inh = inhibitors of human PRMT1; Q99873; recombinant PRMT1, activity-based probe fluorescence polarization; inhibition, % at 2.79 µM; actives 1.3% (n = 370,000); AID 652257;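 active means inhibition above about 21% made by adding two undisclosed values, limit read from the data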
# Target sequence (Q99873 whole entry, looked up): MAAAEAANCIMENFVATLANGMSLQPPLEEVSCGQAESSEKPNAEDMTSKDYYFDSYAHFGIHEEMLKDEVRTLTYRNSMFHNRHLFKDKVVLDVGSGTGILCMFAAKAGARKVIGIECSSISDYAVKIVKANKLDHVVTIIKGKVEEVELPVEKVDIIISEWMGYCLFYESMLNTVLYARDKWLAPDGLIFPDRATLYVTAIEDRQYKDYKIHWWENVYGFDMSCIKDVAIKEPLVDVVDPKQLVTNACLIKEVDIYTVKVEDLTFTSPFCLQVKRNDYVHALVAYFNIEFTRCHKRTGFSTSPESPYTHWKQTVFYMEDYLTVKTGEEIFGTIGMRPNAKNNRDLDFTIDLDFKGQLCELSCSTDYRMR
# HTRA1 inh = HTRA1 (human) protease inhibition; Q92743; recombinant HTRA1, FP-rhodamine activity-based probe, fluorescence polarization; inhibition, % at 5.96 µM; actives 0.5% (n = 340,000); in the data active means inhibition above about 36%
# SIAE primary = inhibitors of human sialic acid acetylesterase SIAE; Q9HAT2; SIAE FP-Rh probe binding, fluorescence polarization; inhibition, % at 9.66 µM; actives 0.69% (n = 370,000); AID 1053197;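 active means inhibition above a cutoff: mean of compounds within the control limits plus 3 SD of those, cut at about 17% in these data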
# ABHD4 inh = inhibits mouse alpha/beta hydrolase domain 4; Q8VD66; inhibition, % at 8.92 µM; AID 720543; actives 0.54% (n = 370,000); purified mABHD4, FP-Rh probe fluorescence polarization;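 active means inhibition exceeding the mean over every tested compound plus 3 SD, cut at about 30% in these data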
#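 Material: mouse ABHD4 enzyme, wild type; Benchmarks: S159A mutant high control, sample median low control; Buffer or medium: HEPES pH 7.0, NaCl, Pluronic buffer; Signal: fluorescence polarization; Read-out: percent inhibition of probe binding, normalized to plate controls; Timing: pre-incubation 45 min, probe exposure 60 min, at 25 °C; Dosing: 8.92 µM, single dose.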
# HTRA1 conf = confirmation of human HTRA1 inhibitors; shares compounds with HTRA1 inh; recombinant HTRA1, FP-rhodamine activity-based probe, fluorescence polarization; AID 540248; actives 66% (n = 1,600); inhibition, % at 5.96 µM;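 active means mean inhibition over three repeats above a set limit taken from the earlier primary screen, cut at about 37% in these data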;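 further: inhibitors block probe binding so polarization drops and inhibition rises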
# A number is an active result; i = inactive; nt = not tested or not shown. Only some compounds are listed: those with a hit (about 3.3% of all), similar ones and a draw of the others.
SMILES,rCAG RNA binder,PRMT1 FP inh,HTRA1 inh,SIAE primary,ABHD4 inh,HTRA1 conf
CNS(=O)(=O)/C=C/c1ccccc1CCNC(=O)OC(C)(C)C,i,i,nt,i,i,nt
C[C@@H]1COc2cc(N3CCCC3)ccc2S(=O)(=O)N1C,i,i,nt,i,i,nt
COc1cc(C(=O)NC(C)Cc2ccccn2)ccc1OC1CCN(C(C)=O)CC1 (stereo unspecified),i,i,i,i,i,nt
CCN1C(=O)c2ccc(C(=O)Nc3ccc4c(c3)OCO4)cc2C1=O,i,i,i,i,i,nt
CCOC(=O)[C@]12CCCC=C1N(CCc1ccc(Cl)cc1)C(=O)[C@@H]2CC(=O)NCCC(C)C,i,i,nt,i,i,nt
Cc1ccccc1NC(=O)CSc1nnc(-c2ccco2)c(-c2ccco2)n1,nt,nt,43,nt,nt,i
Cc1ccccc1C1CCC2(CCC(=O)N2CC[C@@H](O)c2ccccc2)CC1 (stereo partly specified),nt,i,nt,i,i,nt
COc1ccc(C)cc1S(=O)(=O)N1CCCC(C(=O)N2CCN(c3ccccc3)CC2)C1 (stereo unspecified),i,i,i,i,i,nt
Cc1ccc(Nc2nc(-c3sc(N)nc3C)cs2)cc1,i,i,50,i,i,i
Cc1cc2cc(CNC(=S)NC3CCCCC3)ccc2n1C,i,i,40,i,i,i
Cc1cccc(S(=O)(=O)NC(=O)C2(C)CCN2C(=O)CC2CCCCC2)c1 (stereo unspecified),i,i,nt,i,i,nt
COC(=O)C/C=C/[C@H](C)[C@@H](NC(=O)C(F)(F)F)c1ccccc1Br,i,i,nt,i,i,nt
c1ccc(CN2CCC(=NNc3nc4ccccc4[nH]3)CC2)cc1,i,i,37,i,i,i
Cc1ccc(/C=C2\SC(=S)N(/N=C/c3cc([N+](=O)[O-])ccc3O)C2=O)o1,nt,nt,49,nt,nt,39
CC(C)C(=O)OCC(=O)Nc1ccc(N=Nc2ccccc2)cc1,i,i,39,i,i,49
C/C(CC(=O)Nc1ccc2ccccc2c1)=N\NC(=O)c1ccc(O)c(O)c1,i,i,68.6,i,i,84.0
CCc1ccccc1NC(=O)C1CCC(=O)N(c2ccc(OC)cc2)C1c1ccc(OC)cc1 (stereo unspecified),i,i,nt,i,i,nt
Cc1nc(N)sc1-c1csc(Nc2ccc(Cl)cn2)n1,i,i,42,i,i,37
Cc1cc(C)cc(N(CC(=O)NCC2CCCO2)C(=O)CCC(=O)Nc2nccs2)c1 (stereo unspecified),i,i,i,i,i,nt
Cc1cc(C)c(S(=O)(=O)N2CCCC(C(=O)NCc3ccccn3)C2)c(C)c1 (stereo unspecified),i,i,i,i,i,nt
Cn1c(N/N=C/c2c[nH]c3ccccc23)nc2ccccc21,i,i,45.6,i,i,i
COCCCN1C(=O)[C@H](CC(=O)N2CCC(c3ccccc3)CC2)[C@]2(C(=O)OC)CCCCC=C12,i,i,nt,i,i,nt
O=C(Nc1cccc(F)c1)OCCCN1CCC2(CCC(c3ccccc3)CC2)C1 (stereo unspecified),i,i,nt,i,i,nt
CCCn1c(Nc2nc3ccccc3n2C)nc2ccccc21,i,i,39,i,i,47
C[C@@H](NC(=O)[C@H]1O[C@@H](n2cnc3c(N)ncnc32)[C@H](O)[C@@H]1O)c1cccc2ccccc12,i,i,nt,i,i,nt
SMILES,rCAG RNA binder,PRMT1 FP inh,HTRA1 inh,SIAE primary,ABHD4 inh,HTRA1 conf
Cc1cc(C)cc(NC(=O)NCCCN2CCN(c3ccc(F)cc3)CC2)c1,i,i,nt,i,i,nt
Cc1cc(NC(=O)CCN2C(=O)/C(=C/c3ccccc3F)SC2=S)no1,i,i,nt,i,i,nt
COc1ccccc1CNc1ccc(N2CCCCC2)cc1,nt,nt,57,nt,nt,i
CCCc1cc2c(OC)ccc(O)c2c(=O)n1C,i,i,nt,i,i,nt
CC(C)CCNC(=O)[C@@H](Cc1ccccc1)NC(=O)[C@H]1O[C@@H](n2ccc(=O)[nH]c2=O)[C@H](O)[C@@H]1O,i,i,nt,i,i,nt
Cc1nn(-c2ccccc2)c2nc(N)c(C#N)c(-c3ccc(O)c(O)c3)c12,i,i,74,i,i,76
C=CSc1sc(Cl)c(N(CC)CC)c1[N+](=O)[O-],i,i,nt,i,i,nt
COc1ccc(N2CCN(C(=O)C3CCCN(S(=O)(=O)c4c(C)noc4C)C3)CC2)cc1 (stereo unspecified),i,i,i,i,i,nt
CN(C)c1ccc(C=Cc2ccnc3c(O)cccc23)cc1,i,i,63,23,i,54
Cc1c2c(=O)n(-c3nc4ccccc4s3)nc-2cc(O)n1Cc1ccccc1,nt,nt,47,nt,nt,57
CCCCC(=O)NC(c1ccc(Cl)cc1Cl)c1ccc2cccnc2c1O (stereo unspecified),i,i,47.8,i,i,76.2
Cc1cccc(C)c1OCC(=O)N/N=C/c1cc2c(cc1[N+](=O)[O-])OCO2,i,i,i,i,i,nt
O=S(=O)(O)c1cccc2c(N=Nc3ccc(O)c4ncccc34)cccc12,nt,nt,71.3,nt,nt,74.7
CCOc1ccc(N=Cc2ccc(N(C)C)cc2)c(O)c1,nt,nt,56.7,nt,nt,57.0
CCCCC1=CC2=CC(=O)C(C)(OC(=O)C3CCCC3)C(=O)C2=CO1 (stereo unspecified),i,i,39.4,i,i,43.8
COc1ccc(C(CCOC(=O)Oc2ccccc2)c2cc(OC)cc(OC)c2)cc1 (stereo unspecified),i,i,nt,i,i,nt
CCNC(=O)/C(=C/c1cccc([N+](=O)[O-])c1)NC(=O)c1ccc(C)cc1,i,i,i,i,i,nt
CN1CCCC1CCSc1ncccc1-c1nc2ccccc2[nH]1 (stereo unspecified),i,i,nt,i,i,nt
Cc1ccc(-n2c(Cc3cccn3C)nnc2SCC(=O)Nc2ccc3c(c2)OCO3)cc1,i,i,i,i,i,nt
Cc1ccc(C=NNC(=O)CSc2nc3sc4c(c3c(=O)n2-c2ccccc2)CCCC4)s1,i,i,nt,i,i,nt
O=C(O)C1Nc2c(Cl)cc(Cl)c(Cl)c2C2C=CCC12 (stereo unspecified),i,i,42,i,i,38
O=C(O)COc1ccccc1/C=N/NC(=O)CSc1nc2ccccc2c(=O)n1-c1ccccc1,i,i,i,i,i,nt
Cc1ccc(-n2c(Cc3cccs3)nnc2SCC(=O)Nc2ccc(OCc3ccccc3)cc2)cc1,i,i,nt,i,i,nt
O=C1c2ccccc2-c2onc3ccc(NCc4ccco4)c1c23,nt,nt,117,nt,nt,108
O=S(=O)(O)c1ccc(O)c2cc(Nc3ccccc3)ccc12,97,43,67,55,78,44
COc1ccccc1NC(=S)NCc1ccc2c(c1)cc(C)n2C,i,i,38,i,i,i
O=C(O)c1ccccc1NC(c1ccccc1)c1ccc2cccnc2c1O (stereo unspecified),i,i,49.0,i,i,67.5
Nc1ccc2c(c1)C(=O)C(=O)c1ccccc1-2,i,i,42,i,i,i
